# This is a sample that favours compounds with a hit; in the whole collection about 5.6% have one here.
# MPTP block – permeability transition pore inhibition; inhibition, % at 10 µM; actives 1.4% (n = 360,000); isolated mouse mitochondria, Ca2+ swelling absorbance, 30 min;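 active means inhibition of 50% or more, scaled per plate between neutral and stimulator controls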;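 further: 0% = DMSO wells given calcium and 100% = 1 mM EGTA wells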
# aDG glyco up – alpha-DG glycosylation activation | actives 0.22% (n = 360,000) | activation, % at 10 µM | Pro5-aDG cells, alpha-DG glycosylation AlphaScreen (IIH6); 0% Pro5, 100% B10-LARGE cell signal;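 active means activation of at least 8% versus controls, or a plate z-score of at least 8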;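 further: Pro5 are CHO cells carrying HIG-tagged alpha-DG that lacks glycosylation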
# UPR CHOP act – activators of apoptotic arm of unfolded protein response (CHOP). actives 0.34% (n = 330,000). AID 449763. CHO-CHOP luciferase reporter, UPR activation, luminescence; percent of tunicamycin response over DMSO baseline. activation, % at 10 µM;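 active means at 10 µM dose, activation of 40% or more, normalized to positive control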;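 further: 100% = tunicamycin at 10 µg/mL and 0% = DMSO alone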
#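 System: CHO-CHOP luciferase reporter cell line | Buffer or medium: F12 medium containing 10% fetal bovine serum | Doses: One dose, 10 µM in 0.5% DMSO | Times: 6 h compound exposure at 37 °C after overnight seeding | Signal: Luciferase luminescence | Read-out: % activation vs tunicamycin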
# UPR XBP1 act – activators of adaptive arm of unfolded protein response (XBP1); CHO-XBP1 luciferase reporter, IRE1-XBP1 UPR activation, luminescence; percent of tunicamycin response, DMSO as zero; activation, % at 20 µM; AID 463104; actives 0.33% (n = 330,000);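 active means versus positive control, 20 µM dose yields 30% or more activation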;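 further: 100% = tunicamycin at 10 µg/mL and 0% = DMSO only wells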
#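 Material: CHO cell line with stable XBP1 luciferase reporter; schedule: 16-18 h cell attachment at 37 °C, then 6 h compound exposure; signal: glow luminescence from Steady-Glo reagent; medium: serum-containing F12 medium, 10% FBS; benchmarks: tunicamycin 10 µg/mL and vehicle-only wells; read-out: percent activation relative to tunicamycin reference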
# CHOP inh – inhibitors of CHOP induction in ER stress response; CHO-K1 CHOP-promoter luciferase, tunicamycin-induced, 15-18 h; inhibition, % at 10 µM; actives 3.8% (n = 220,000); AID 2732;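 active means compounds that reduced the stress-induced luciferase reporter signal by more than about 70% of percent inhibition, limit read from the data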;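 further: 0% = tunicamycin plus vehicle and 100% = wells without tunicamycin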
# GRIN3A LBD mod – modulates the human NR3A ligand-binding domain | NR3A LBD differential scanning fluorimetry, Tm shift; 0% = protein alone, 100% = glycine-bound protein | Tm shift relative to glycine control, % at 25 µM | actives 2.5% (n = 340,000) | AID 1259313;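 active means melting temperature shift of at least 10% of the positive control shift, at one fixed dose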
# * hit, by the source's call; nt = not tested or not shown.
SMILES,MPTP block,aDG glyco up,UPR CHOP act,UPR XBP1 act,CHOP inh,GRIN3A LBD mod
C/C(=N\N1CCCCCC1)c1c(O)n(-c2ccc(C)cc2)c(=O)[nH]c1=O,-1,0,3,1,1,-2
Cc1cc(/C=C2\C(=O)NC(=O)N(c3ccc(Cl)cc3)C2=O)c(C)n1-c1sc2c(c1C#N)CCCC2,4,1,0,1,-22,2
O=C(N/N=C/c1c(O)n(CCC2=CCCCC2)c(=O)[nH]c1=O)c1ccccc1,2,0,1,-1,63,-1
NC(Cn1oc(=O)[nH]c1=O)C(=O)O (stereo not drawn),nt,nt,nt,nt,-1,nt
Cc1ccc(/C=C2/C(=O)NC(=O)N(Cc3ccc(F)cc3)C2=O)o1,nt,nt,5,13,89*,nt
C[C@H]1CCC[C@@H](O)CCC/C=C/c2cc(O)cc(O)c2C(=O)O1,0,0,1,-1,44,0
CCOc1cc(C2C(C#N)=C(N)Oc3c2c(=O)oc2ccccc32)ccc1OC(=O)c1cccs1 (stereo not drawn),-1,0,2,1,18,20*
Cc1ccc(OCC(=O)N2CCN(C3CCC(c4ccccc4)CC3)CC2)cc1 (stereo not drawn),0,0,-1,0,93*,2
O=c1c2ccccc2nc(-c2ccccc2)n1-n1cccc1,0,0,0,2,-60,11*
CCCCNC(=O)c1c(N)n(CCCOC)c2nc3ccccc3nc12,7,0,-1,4,93*,-10
O=C(CN1CC=C(c2ccccc2)CC1)NC(=O)NCc1ccco1,1,0,1,0,76*,1
Cc1ccc(-n2cc(CNC(C)Cc3cnccn3)c(-c3cccc(C)c3)n2)cc1 (stereo not drawn),3,6,0,0,35,-1
COC(=O)C1=C(c2ccc(F)cc2OCc2ccccc2)C[C@@H]2CC[C@H]1N2C(=O)N1CCOCC1,0,0,4,-2,nt,-1
O=C1CC(N2CCC(n3c(=O)[nH]c4ccccc43)CC2)C(=O)N1c1ccc(F)cc1 (stereo not drawn),-3,0,-2,2,-9,0
N#Cc1cn(C2OC(CO)C(O)C2O)c2ncnc(N)c12 (stereo not drawn),-3,1,nt,nt,nt,-1
Cc1cc(C)cc(N2C(=O)NC(=O)/C(=C/c3cccn3-c3ccc(Cl)cc3)C2=O)c1,7,0,99*,-2,-88,0
CN1CCN(c2ccc(S(C)(=O)=O)cc2[N+](=O)[O-])CC1,1,-1,5,-1,-10,-3
CC(C)CCn1c(N)c(C(=O)NCc2cccs2)c2nc3ccccc3nc21,4,2,1,3,96*,18*
O=C(Cc1ccccc1)NC(Oc1ccccc1Cl)C(Cl)(Cl)Cl (stereo not drawn),3,0,6,0,5,2
Cc1ccccc1NP(=O)(Oc1ccccc1F)Oc1ccccc1F,-1,0,1,-3,-23,11*
N[C@H](CO)Cc1ccccc1,-2,0,nt,nt,nt,-1
O=C1NC(=O)N(CCc2ccc(F)cc2)C(=O)/C1=C\C=C\c1ccccc1,-5,-1,nt,nt,73*,-3
CC(C)CCNC(=O)c1c(N)n(Cc2ccc3c(c2)OCO3)c2nc3ccccc3nc12,5,3,1,5,36,32*
C/C(=N\NC(=O)c1ccccc1O)c1c(O)n(C2CCCCC2)c(=O)[nH]c1=O,0,0,2,-6,nt,13*
COc1ccc2c(c[n+](C)c3c4cc5c(cc4ccc23)OCO5)c1OC,nt,nt,nt,nt,-25,nt
SMILES,MPTP block,aDG glyco up,UPR CHOP act,UPR XBP1 act,CHOP inh,GRIN3A LBD mod
CCCCn1c(O)c(C(C)=Nc2ccc(OCC)cc2)c(=O)[nH]c1=O,-10,0,0,3,95*,1
CCOC(=O)C(O)(c1ccc(NC(=O)c2ccc(Cl)c(Cl)c2)cc1)C(F)(F)F (stereo not drawn),36,0,2,-1,3,11*
Cc1sc(-n2c(C)cc(C=C3C(=O)NC(=O)NC3=O)c2C)c(C#N)c1C,nt,nt,2,15,80*,2
O=C1NC(=O)N(Cc2ccc(F)cc2)C(=O)/C1=C\c1ccoc1,-2,0,0,2,-52,2
Clc1ccc(OCC#CCN2CCCCCC2)cc1,-1,0,3,0,2,1
O=C(c1cc(C(=O)NCc2ccc(Cl)cc2)c(=O)n(Cc2ccc(Cl)cc2)c1)c1cc(F)ccc1O,33,0,6,-2,37,18*
Cn1cc(C(=O)OCC(=O)NC2(C#N)CCCC2)c2ccccc21,-3,0,-3,-2,nt,2
CSc1ccc(C(=O)C2CCCN(Cc3cccnc3)C2)cc1 (stereo not drawn),0,1,1,-1,14,2
CC(C)CNC(=O)c1c(N)n(Cc2ccc3c(c2)OCO3)c2nc3ccccc3nc12,3,2,3,5,85*,22*
O=C(N/N=C/c1c(O)n(CCC2=CCCCC2)c(=S)[nH]c1=O)c1ccccc1,24,0,4,2,19,24*
CCN1C(=O)/C(=C/c2ccc3c(c2)CCN3CCCCl)C(=O)NC1=S,11,0,nt,nt,90*,0
O=C(Oc1c(Cl)cc(Cl)c2ccccc12)N1CCCCC1,0,0,0,-1,77*,2
COc1ccc2c(c1OC)C(=O)OC2c1c(O)n(Cc2ccc(F)cc2)c(=O)[nH]c1=O (stereo not drawn),-2,0,-2,0,-11,12*
NC(=O)c1cn(C2OC(CO)C(O)C2O)c2ncnc(N)c12 (stereo not drawn),-1,0,-4,1,105*,3
C[C@]12CC[C@H](O)CC1=CC(=O)C1C2CC[C@]2(C)C(=O)CCC12 (stereo partly drawn),2,0,-1,-1,nt,3
C[C@H]1CC[C@H]2NCCN[C@H]2C1,1,0,0,-1,4,0
O=P(Oc1ccc(-c2ccccc2)cc1)(N1CC1)N1CC1,-2,0,nt,nt,nt,0
CCN1CC2(COC(=O)c3ccccc3N)CCC(OC)C34C5CC6C(OC)CC(O)(C5C6OC)C(O)(C(OC)C23)C14 (stereo not drawn),1,0,7,6,34,1

# Source: PubChem BioAssay (several laboratories)
